The source made the active and inactive calls. The calls are words filed in the database; no cut-off is given here.
What was measured:
TAK1/TAB1 (Homo sapiens) = TAK1/TAB1 (Homo sapiens) (UniProt Q15750+O43318); test: Inhibition of Tak1-TAB1 (unknown origin) assessed as enzyme activity by Kinase-Glo Plus luminescence kinase assay; assay type: protein-complex assay
HT-29 [1] = test: Cytotoxicity against human HT-29 cells assessed as cell viability at 10 nM after 72 hrs; assay type: functional; details: HT-29, 72 h, read-out: Activity
Method in brief: (§1)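 Vinblastine was the positive control, at 10 nM in HT-29 and 1 nM in MDA-MB-435 cells. Cells were seeded at 5000/well, incubated overnight, then exposed for 72 h at 37 °C in 5% CO2. Viability was read by absorbance assay of viable cells and expressed as % viable cells.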

MDA-MB-435 [2] = test: Cytotoxicity against human MDA-MB-435 cells assessed as cell viability at 1 nM after 72 hrs; assay type: functional; details: MDA-MB-435, 72 h, read-out: Activity; method in brief: as §1
HT-29 [3] = test: Cytotoxicity against human HT-29 cells assessed as cell viability after 72 hrs; assay type: functional, cell-based; details: HT-29, 72 h
Method in brief: (§2)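 ATCC lines grown in RPMI 1640 with 10% FBS, penicillin and streptomycin at 37 °C, 5% CO2. Log-phase cells were trypsinized, washed twice, seeded at 5000/well and incubated overnight. Compound was added from DMSO at 20, 4, 0.8, 0.16 and 0.032 μM (0.5% DMSO final) for 72 h at 37 °C. Viable cells were read by commercial absorbance assay. IC50 is growth inhibition to 50% of DMSO control.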

MDA-MB-435 [4] = test: Cytotoxicity against human MDA-MB-435 cells assessed as cell viability after 72 hrs; assay type: functional, cell-based; details: MDA-MB-435, 72 h; method in brief: as §2

| Structure (SMILES) | inhibition (TAK1/TAB1 (Homo sapiens)) | viability at 0.01 µM (HT-29 [1]) [%] | viability at 0.001 µM (MDA-MB-435 [2]) [%] | IC50 (HT-29 [3]) [µM] | IC50 (MDA-MB-435 [4]) [µM] |
| --- | --- | --- | --- | --- | --- |
| COc1cc(O)c(Cl)c2c1C(=O)O[C@@H](C)CC[C@@H](O)CC/C=C\C(=O)C2 | inactive |  |  |  |  |
| CC[C@]1(O)C[C@@H]2CN(CCc3c([nH]c4ccccc34)[C@@](C(=O)OC)(c3cc4c(cc3OC)N(C)[C@H]3[C@@](O)(C(=O)OC)[C@H](OC(C)=O)[C@]5(CC)C=CCN6CC[C@]43[C@@H]65)C2)C1 [VINBLASTINE] |  | 44 | 21 |  |  |
| COc1cc(O)cc2c1C(=O)O[C@@H](C)CC[C@@H](O)CC/C=C/C(=O)C2 | inactive |  |  | 25.4 | 11.2 |
| COc1cc(O)c(Cl)c2c1C(=O)O[C@@H](C)CCC(=O)CC/C=C/C(=O)C2 | inactive |  |  | > 20 | 14.1 |
| COc1cc(O)cc2c1C(=O)O[C@@H](C)CC[C@H]1CC[C@@H](CC(=O)C2)O1 | inactive |  |  |  |  |
| COc1cc(O)cc2c1C(=O)O[C@@H](C)CCCCCCCC(=O)C2 | inactive |  |  |  |  |
| COc1cc(O)cc2c1C(=O)O[C@@H](C)CC[C@H]1CC[C@H](CC(=O)C2)O1 | inactive |  |  |  |  |
| C[C@H]1CCCCC/C=C/C(=O)Cc2cc(O)cc(O)c2C(=O)O1 | inactive |  |  | 13.8 | 14.5 |
| COc1cc(O)cc2c1C(=O)O[C@@H](C)CCC(=O)CC/C=C/C(=O)C2 | inactive |  |  | > 20 | 14.1 |
| COc1cc(O)c(Cl)c2c1C(=O)O[C@@H](C)CC[C@@H](O)CCCCC(=O)C2 | inactive |  |  |  |  |
| COc1cc(O)cc2c1C(=O)O[C@@H](C)CCCCC/C=C/C(=O)C2 | inactive |  |  | 7.5 | 2.9 |
| COc1cc(O)c(Cl)c2c1C(=O)O[C@@H](C)CCC(=O)CCCCC(=O)C2 | inactive |  |  |  |  |
| COc1cc(O)c(Cl)c2c1C(=O)O[C@@H](C)CCC(=O)CC/C=C\C(=O)C2 | inactive |  |  |  |  |
